Measured values: ChEMBL document CHEMBL1141368, “Identification of a nonpeptidic and conformationally restricted bradykinin B1 receptor antagonist with anti-inflammatory activity” (J Med Chem, 2007)

How the values were obtained:
B1 bradykinin receptor [1] = target: T1, B1 bradykinin receptor (Homo sapiens, UniProt P46663); assay: Antagonistic activity at human bradykinin B1 receptor expressed in CHO cells assessed as effect on DAK-mediated calcium mobilization; assay type: functional, cell-based
T1 sequence (P46663 whole entry): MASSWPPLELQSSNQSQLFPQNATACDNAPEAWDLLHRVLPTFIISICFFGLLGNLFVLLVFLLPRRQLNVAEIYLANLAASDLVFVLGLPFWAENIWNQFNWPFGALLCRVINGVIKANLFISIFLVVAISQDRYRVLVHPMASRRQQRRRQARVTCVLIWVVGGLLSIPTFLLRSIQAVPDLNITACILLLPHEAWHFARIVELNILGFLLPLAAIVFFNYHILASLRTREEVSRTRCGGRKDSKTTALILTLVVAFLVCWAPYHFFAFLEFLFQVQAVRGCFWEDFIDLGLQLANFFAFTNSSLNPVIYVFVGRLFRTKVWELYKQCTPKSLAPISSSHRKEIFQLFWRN
How it was run: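 B1 receptor cDNA transfected into CHO cells; antagonist potency given as IC50 ± SEM with the number of determinations (n).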

B1 bradykinin receptor [2] = target: T1, B1 bradykinin receptor; assay: Displacement of [3H]DAK from human bradykinin B1 receptor expressed in CHO-D cells; assay type: cell-based
B2 bradykinin receptor = target: T2, B2 bradykinin receptor (Homo sapiens, UniProt P30411); assay: Displacement of [3H]bradykinin from human bradykinin B2 receptor expressed in CHO-K1 cells; assay type: cell-based
T2 sequence (P30411 whole entry): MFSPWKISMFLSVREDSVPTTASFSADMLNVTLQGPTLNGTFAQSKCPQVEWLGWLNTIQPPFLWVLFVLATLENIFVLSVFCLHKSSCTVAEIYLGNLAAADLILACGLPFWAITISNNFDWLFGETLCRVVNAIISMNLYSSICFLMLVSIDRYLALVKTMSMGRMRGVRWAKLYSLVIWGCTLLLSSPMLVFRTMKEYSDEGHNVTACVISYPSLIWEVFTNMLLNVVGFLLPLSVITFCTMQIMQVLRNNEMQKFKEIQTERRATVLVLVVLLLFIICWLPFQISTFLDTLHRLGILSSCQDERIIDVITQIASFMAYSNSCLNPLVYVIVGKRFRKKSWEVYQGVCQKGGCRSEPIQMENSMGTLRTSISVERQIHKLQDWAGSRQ

[3] = Half life in rat at 1 mg/kg, iv; assay type: ADME, organism-based; set-up: dose 1 mg/kg, route intravenous; conditions: in vivo
[4] = AUC (0-t) in rat at 1 mg/kg, iv; assay type: ADME, organism-based; set-up: dose 1 mg/kg, route intravenous; conditions: plasma
[5] = AUC (0-inf) in rat at 1 mg/kg, iv; assay type: ADME, organism-based; set-up: time infinity, dose 1 mg/kg, route intravenous; conditions: plasma
[6] = Volume of distribution in rat at 1 mg/kg, iv; assay type: ADME, organism-based; set-up: dose 1 mg/kg, route intravenous; conditions: in vivo, read-out: Vss
[7] = Mean residence time in rat at 1 mg/kg, iv; assay type: ADME, organism-based; set-up: dose 1 mg/kg, route intravenous; conditions: in vivo
[8] = Tmax in rat at 10 mg/kg, sc; assay type: ADME, organism-based; set-up: dose 10 mg/kg, route subcutaneous; conditions: in vivo
[9] = Cmax in rat at 10 mg/kg, sc; assay type: ADME, organism-based; set-up: dose 10 mg/kg, route subcutaneous; conditions: in vivo
[10] = Half life in rat at 10 mg/kg, sc; assay type: ADME, organism-based; set-up: dose 10 mg/kg, route subcutaneous; conditions: in vivo
[11] = AUC (0-t) in rat at 10 mg/kg, sc; assay type: ADME, organism-based; set-up: dose 10 mg/kg, route subcutaneous; conditions: plasma
Plasma = assay: Fraction unbound in rat plasma; assay type: ADME, cell-free
[12] = AUC (0-inf) in rat at 10 mg/kg, sc; assay type: ADME, organism-based; set-up: time infinity, dose 10 mg/kg, route subcutaneous; conditions: plasma
[13] = Clearance in rat at 10 mg/kg, sc; assay type: ADME, organism-based; set-up: dose 10 mg/kg, route subcutaneous; conditions: in vivo
[14] = Bioavailability in rat at 10 mg/kg, sc; assay type: ADME, organism-based; conditions: in vivo
Rattus norvegicus [15] = assay: Relevant drug concentration for 5-6 hrs in rat at 90 mg/kg, sc; assay type: ADME, organism-based; set-up: dose 90 mg/kg, route subcutaneous; conditions: in vivo
Rattus norvegicus [16] = assay: Reduction of exudates volume in rat carrageenan-induced pleurisy model at 90 mg/kg, sc relative to control; assay type: functional; set-up: scale not given: the % may be the effect or the level left; conditions: route subcutaneous
Rattus norvegicus [17] = assay: Reduction of exudates volume in rat reverse passive arthus model at 30 mg/kg, sc relative to control; assay type: functional; set-up: scale not given: the % may be the effect or the level left; conditions: route subcutaneous
How it was run: (§1)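 Reverse passive Arthus inflammation model in rats; drug given s.c. at 30, 60 or 90 mg/kg; exudate volume expressed relative to saline-treated animals and tested for statistical significance.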

Rattus norvegicus [18] = assay: Reduction of exudates volume in rat reverse passive arthus model at 60 mg/kg, sc relative to control; assay type: functional; set-up: scale not given: the % may be the effect or the level left; conditions: route subcutaneous; how it was run: as §1
Rattus norvegicus [19] = assay: Reduction of exudates volume in rat reverse passive arthus model at 90 mg/kg, sc relative to control; assay type: functional; set-up: scale not given: the % may be the effect or the level left; conditions: route subcutaneous; how it was run: as §1
Rattus norvegicus [20] = assay: Reduction of edema formation in rat reverse passive arthus model at 3 mg/kg, po; assay type: ADME, organism-based; set-up: dose 3 mg/kg, route oral; conditions: in vivo

| IC50 (B1 bradykinin receptor [1]) [nM] | Ki (B1 bradykinin receptor [2]) [nM] | Ki (B2 bradykinin receptor) [nM] | Structure (SMILES) | also measured |
| --- | --- | --- | --- | --- |
| 359 | 382 | 56000 | O=C(CC(NS(=O)(=O)c1ccc2ccccc2c1)c1ccccc1)NCc1ccc(CN2CCCCC2)cc1 (racemic) |  |
| 302 | 17 |  | C[C@@H](NC(=O)C[C@@H](NS(=O)(=O)c1ccc2ccccc2c1)c1ccccc1)c1ccc(CN2CCCCC2)cc1 |  |
| 14 | 15.8 | 16000 | CN1c2cc(CN3CCCCC3)ccc2[C@H](NC(=O)C[C@@H](NS(=O)(=O)c2ccc3ccccc3c2)c2ccccc2)CS1(=O)=O |  |
| 10.7 | 1.3 | 35000 | CN1c2cc(CN3CCCCC3)ccc2[C@@H](NC(=O)C[C@@H](NS(=O)(=O)c2ccc3ccccc3c2)c2ccccc2)CS1(=O)=O |  |
| 5.6 | 1.6 | 49200 | O=C(C[C@@H](NS(=O)(=O)c1ccc2ccccc2c1)c1ccccc1)N[C@@H]1CCc2cc(CN3CCCCC3)ccc21 |  |
| > 4000 |  |  | O=C(C[C@H](NS(=O)(=O)c1ccc2ccccc2c1)c1ccccc1)NCc1ccc(CN2CCCCC2)cc1 |  |
| 447 | 132 |  | O=C(C[C@@H](NS(=O)(=O)c1ccc2ccccc2c1)c1ccccc1)NCc1ccc(CN2CCCCC2)cc1 |  |
| 183 | 241 | 13300 | O=C(C[C@@H](NS(=O)(=O)c1ccc2ccccc2c1)c1ccccc1)N[C@H]1CCc2cc(CN3CCCCC3)ccc21 |  |
|  |  | > 20000 | O=C(C[C@@H](NS(=O)(=O)c1ccc2ccccc2c1)c1ccccc1)N[C@H]1CCOc2cc(CN3CCCCC3)ccc21 |  |
| 325 |  |  | O=C(C[C@@H](NS(=O)(=O)c1ccc2ccccc2c1)c1ccccc1)NC1CCc2cc(CCN3CCCCC3)ccc2C1 (stereo partly drawn) |  |
|  |  | > 50000 | O=C(C[C@@H](NS(=O)(=O)c1ccc2ccccc2c1)c1ccccc1)N[C@@H]1CCOc2cc(CN3CCCCC3)ccc21 | half-life [3]: 1.4 h; AUC(0-t) [4]: 194 ng·h/mL; AUC(0-inf) [5]: 201 ng·h/mL; Vd [6]: 7.43 L/kg; MRT [7]: 1.5 h; Tmax [8]: 0.4 h; Cmax [9]: 825 ng/mL; half-life [10]: 2.2 h; AUC(0-t) [11]: 1960 ng·h/mL; Fu (Plasma): 0.032; AUC(0-inf) [12]: 2090 ng·h/mL; CL/F [13]: 79.6 mL/min/kg; bioavailability [14]: 106%; concentration (Rattus norvegicus [15]): 125 nM; Activity (Rattus norvegicus [16]): 22%; Activity (Rattus norvegicus [17]): 14%; Activity (Rattus norvegicus [18]): 10%; Activity (Rattus norvegicus [19]): 26% |
|  |  |  | COc1ccc2c(c1)c(CC(=O)O)c(C)n2C(=O)c1ccc(Cl)cc1 [INDOMETHACIN] | Activity (Rattus norvegicus [20]): Not Active |
| 540 |  |  | O=C(C[C@@H](NS(=O)(=O)c1ccc2ccccc2c1)c1ccccc1)NCCc1ccc(CN2CCCCC2)cc1 |  |
